Series [1] has as its system Vesicular stomatitis Indiana virus. Put plainly: Antiviral activity against Vesicular stomatitis virus Indiana ATCC VR 1540 infected in African green monkey Vero 76 cells after 3 days by plaque reduction assay. The format is functional, organism-based. Conditions: ATCC VR 1540, Vero 76, 72 h. Background: In a plaque reduction assay, fewer plaques than in the control indicate reduced infectivity or spread.

Series [2] in a line: Cytotoxicity against human MT4 cells assessed as reduction in cell viability after 48 to 96 hrs by MTT assay. The format is cell-based. Summed up: (§1)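 Cells are grown in medium with serum: MT-4 at 4×10^5 cells/ml in RPMI-1640 with 10% FBS; MDBK at 6×10^5 in MEM-E with 10% horse serum; BHK at 1×10^6 in MEM-E with 10% FBS; Vero-76 at 4×10^5 in D-MEM with 10% FBS. Serial dilutions are added at 37 °C, 5% CO2, and viability is read by MTT after 48–96 h. CC50 comes from linear regression. For MDBK, selectivity index is CC50/BVDV EC50.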
In general terms: Formazan colour is commonly taken as a measure of viable cells.

A short description of series [3]: Cytotoxicity against African green monkey Vero 76 cells assessed as reduction in cell viability after 48 to 96 hrs by MTT assay. In kind it is cell-based. The conditions noted are these: chlorocebus sabaeus. Summed up: as §1
In series [4] the test system is Yellow fever virus. Put plainly: Antiviral activity against Yellow fever virus 17D infected in golden hamster BHK21 cells assessed as protection against virus-induced cytopathic effect after 3 to 4 days by MTT assay. The format is functional, organism-based. Conditions: BHK-21. Background: Protection from cytopathic effect is a common read-out in antiviral testing.

Series [5] can be described thus: Selectivity index, ratio of CC50 for human MT4 cells to EC50 for HIV1 3B. Conditions: read-out: Ratio CC50/EC50. The format is toxicity. The method in brief: (§2)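 MT-4 cells in exponential growth are acutely infected with HIV-1 at m.o.i. 0.01 and exposed to serial compound dilutions. Viability is read by MTT after 3–4 days at 37 °C. EC50 is the concentration giving 50% protection from virus-induced cytopathogenicity, and CC50 is taken from mock-infected MT-4 cells. Both are fitted by linear regression, and the selectivity index is CC50/EC50.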

In series [6] the test system is Human immunodeficiency virus 1. As to the kind of experiment: Antiviral activity against HIV1 3B infected in human MT4 cells assessed as protection against virus-induced cytopathic effect after 3 to 4 days by MTT assay. The format is functional, organism-based. The conditions noted are these: Human immunodeficiency virus 1, 3B. Summed up: as §2
Series [7] has as its system Mammalian orthoreovirus 1. Put plainly: Antiviral activity against Reovirus 1 3651 ATCC VR-214 infected in golden hamster BHK21 cells assessed as protection against virus-induced cytopathic effect after 3 to 4 days by MTT assay. The format is functional, organism-based. The conditions noted are these: Mammalian orthoreovirus 1, 3651 ATCC VR-214, BHK-21. Summed up:
(§3)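 Cytopathic-effect protection assay. MDBK (BVDV) or BHK (Reo-1) cells are infected in the presence of serial compound dilutions. After 3 or 4 days at 37 °C, viability is read by MTT. EC50 is the concentration giving 50% protection from virus-induced cytopathogenicity, derived by linear regression.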

In series [8] the test system is Human alphaherpesvirus 1. As to the kind of experiment: Antiviral activity against HSV1 KOS ATCC VR 1493 infected in African green monkey Vero 76 cells after 3 days by plaque reduction assay. The format is functional, organism-based. Conditions: Human alphaherpesvirus 1, KOS ATCC VR1493, Vero 76, 72 h. The method in brief: (§4)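 Plaque reduction in Vero-76 monolayers, with cytotoxicity measured in parallel on the same plate. EC50 is the concentration reducing plaque number by 50%, derived by linear regression. CC50 is the concentration reducing viability of mock-infected Vero-76 cells by 50%, by MTT. Selectivity index is CC50/EC50.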

Series [9] is described as follows: Cytotoxicity against golden hamster BHK21 cells assessed as reduction in cell viability after 48 to 96 hrs by MTT assay. The format is cell-based, Mesocricetus auratus, BHK-21. The method in brief: as §1
Series [10] has as its system Vaccinia virus. As to the kind of experiment: Antiviral activity against Vaccinia virus Lister ATCC VR 1549 infected in African green monkey Vero 76 cells after 3 days by plaque reduction assay. Conditions: Orthopoxvirus vaccinia, ATCC VR 1549, Vero 76, 72 h. In kind it is functional, organism-based.
Series [11] deals with Bovine viral diarrhea virus 1. As to the kind of experiment: Antiviral activity against BVDV NADL ATCC VR-534 infected in MDBK cells assessed as protection against virus-induced cytopathic effect after 3 to 4 days by MTT assay. In kind it is functional, organism-based, Bovine viral diarrhea virus 1-NADL. Conditions: Bovine viral diarrhea virus isolates and strains, ATCC VR-534, MDBK. The method in brief: as §3

The subject of series [12] is Human orthopneumovirus. As to the kind of experiment: Antiviral activity against Human respiratory syncytial virus A2 ATCC VR 1540 infected in African green monkey Vero 76 cells after 5 days by plaque reduction assay. The format is functional, organism-based. The conditions noted are these: ATCC VR 1540, Vero 76, 120 h. Summed up:
as §4

The nature of series [13]: Cytotoxicity against MDBK cells assessed as reduction in cell viability after 48 to 96 hrs by MTT assay. The format is cell-based, Bos taurus. Conditions: cattle. The method in brief:
as §1

For series [14], the system named is Human poliovirus 1 strain Sabin. Put plainly: Antiviral activity against Poliovirus 1 Sabin ATCC VR 1562 infected in African green monkey Vero 76 cells after 2 days by plaque reduction assay. The conditions noted are these: Enterovirus C, ATCC VR 1562, Vero 76, 48 h. The format is functional, organism-based.
In series [15] the test system is Coxsackievirus B5. Put plainly: Antiviral activity against Coxsackievirus B5 Ohio-1 ATCC VR 29 infected in African green monkey Vero 76 cells after 3 days by plaque reduction assay. In kind it is functional, organism-based. The conditions noted are these: Enterovirus B, Ohio-1 ATCC VR 29, Vero 76, 72 h. The method in brief: as §4
Series [16] is described as follows: Selectivity index, ratio of CC50 for African green monkey Vero 76 cells to EC50 for Coxsackievirus B5 Ohio-1 ATCC VR-29. In kind it is toxicity. The conditions noted are these: read-out: Ratio CC50/EC50. Summed up:
as §4

Series [17] is described as follows: Selectivity index, ratio of CC50 for MDBK cells to EC50 for BVDV NADL ATCC VR-534. In kind it is toxicity. The conditions noted are these: cattle, read-out: Ratio CC50/EC50. The method in brief: as §1
Series [18] has as its system Human immunodeficiency virus 1. As to the kind of experiment: Antiviral activity against HIV1 3B infected in human MT4 cells assessed as inhibition of viral replication by MTT assay. The format is functional, organism-based. The conditions noted are these: Human immunodeficiency virus 1, 3B. The method in brief:
as §2

In brackets after ≈: the same amount, converted by molar mass. Where only a bound is given, the exact number is not on record here.

One may read the EC50 as the midpoint of the concentration-response curve. The CC50 is the concentration at which the toxic effect on the cells reaches its halfway point. For the compound `COc1nc2ccc(CSc3ccc4ccccc4c3)cc2nc1OC`, the EC50 is over 100 µM in [1]; over 100 µM in series [4]; 36 µM in series [6]; over 100 µM in [7]; over 100 µM in series [8]; over 100 µM in series [10]. Moreover, the EC50 in series [11], in [12], in series [14] and in series [15] was over 100 µM throughout. The CC50 in series [2], in [3], in [9] and in series [13] was over 100 µM in each case. In addition, the selectivity ratio in series [5] came out at 2.7.

Consider `CCOC(=O)CC[C@H](NC(=O)c1ccc(SCc2ccc3nc(OC)c(OC)nc3c2)nc1)C(=O)OCC`, for which the EC50 in series [1] is over 100 µM; in [4], over 85 µM; in series [6] it was over 19 µM; in series [7], over 85 µM; in series [8] it was over 100 µM; in series [10], over 100 µM. Further, the EC50 in [11] was 10 µM; in series [12], over 100 µM; in series [14], over 100 µM; in [15], 56 µM. Moreover, the CC50 in series [2] is 19 µM; in [3] it was over 100 µM; in series [9] it was 85 µM; in series [13] it was over 100 µM. Moreover, the selectivity ratio in series [16] was over 1.7; in series [17] it was over 10.

Broadly, the IC50 is the concentration needed to halve the response being measured. Turning to `C=CCCCOc1cnc2cc(C)c(C)cc2n1`, the IC50 in [18] is 0.22 mg/L (≈ 0.908 µM).

(Values after ChEMBL document CHEMBL4145483, “Quinoxaline derivatives as new inhibitors of coxsackievirus B5” (Eur J Med Chem, 2018).)
